Columns and labels:
LNCaP [1] = assay: Cellular uptake in single-cell suspension of nonproliferating human LNCAP cells expressing androgen receptor assessed as increase in cellular retention at 0.37 uCi/mL after 5 to 16 hrs by gamma counting; type: ADME, cell-based
Outline: (§1)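 Low-passage LNCaP held as single-cell suspension (non-proliferating) in RPMI-1640 with radioligand at 0.03 or 0.37 μCi/mL; whole-cell and nuclear radioactivity measured over time.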

[2] = Ratio of drug level in tumor to spleen in athymic NCr mouse xenografted with human OVCAR-3 cells at 180 uCi, ip administered 9 days after tumor implantation as six fractionated doses every 4 days measured after 1.5 hrs by gamma counting; type: ADME, organism-based; conditions: in vivo
LNCaP [3] = assay: Cellular uptake in single-cell suspension of nonproliferating human LNCAP cells expressing androgen receptor at 0.03 uCi/mL up to 2 hrs by gamma counting; type: ADME, cell-based; conditions: TDE = time-dependent effect; outline: as §1
[4] = Ratio of drug level in tumor to liver in athymic NCr mouse xenografted with human OVCAR-3 cells at 180 uCi, ip administered 9 days after tumor implantation as six fractionated doses every 4 days measured after 48 hrs by gamma counting; type: ADME, organism-based; conditions: in vivo
[5] = Stability in human OVCAR-3 cells expressing androgen receptor assessed as assessed as compound degradation at 0.01 to 5 uCi/mL up to 24 hrs by silica gel instant thin layer chromatography; type: ADME, cell-based; conditions: read-out: Activity
[6] = Ratio of drug level in tumor to uterus in athymic NCr mouse xenografted with human OVCAR-3 cells at 180 uCi, ip administered 9 days after tumor implantation as six fractionated doses every 4 days measured after 24 hrs by gamma counting; type: ADME, organism-based; conditions: in vivo
[7] = Ratio of drug level in tumor to uterus in athymic NCr mouse xenografted with human OVCAR-3 cells at 180 uCi, ip administered 9 days after tumor implantation as six fractionated doses every 4 days measured after 72 hrs by gamma counting; type: ADME, organism-based; conditions: in vivo
[8] = Ratio of drug level in tumor to blood in athymic NCr mouse xenografted with human OVCAR-3 cells at 180 uCi, ip administered 9 days after tumor implantation as six fractionated doses every 4 days measured after 48 hrs by gamma counting; type: ADME, organism-based; conditions: tumour
OVCAR-3 [9] = assay: Antitumor activity against human OVCAR-3 cells xenografted in athymic NCr mouse assessed as number of nonadherent cancer cells in peritoneum at 180 uCi, ip administered 9 days after tumor implantation as six fractionated doses every 4 days measured after 2 weeks of last dose by gamma counting; type: functional
Outline: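 OVCAR-3 ip xenografts in athymic mice; six fractionated ip doses every 4 days, total 180 μCi/mouse, with PBS or vehicle ip controls. Nonadherent tumor cells recovered by peritoneal lavage at necropsy, counted and pellet-weighed.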

[10] = Chemical stability in phosphate buffer saline at 0.85 uCi after 1265 mins by HPLC analysis; type: physicochemical
Spleen = assay: Biodistribution in spleen of athymic NCr mouse xenografted with human OVCAR-3 cells assessed per gram of tissue at an average 39.5 uCi/dose, ip administered 9 days after tumor implantation as six fractionated doses every 4 days measured after 2 weeks of last dose by gamma counting; type: ADME, organism-based; conditions: in vivo, 336 h
Outline: (§2)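 OVCAR-3-bearing and healthy athymic mice given fractionated ip doses on the six-dose every-4-days schedule; tissues, tumor and lavaged cells γ-counted at necropsy, %ID/g; DNA-bound 125I in cells measured as cpm/cell.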

[11] = biological target: T1, Sex hormone-binding globulin (Homo sapiens, UniProt P04278); assay: Binding affinity to human sex hormone binding globulin at 20 uCi after 60 mins by size-exclusion HPLC analysis; type: ADME; conditions: 1 h
T1 sequence (P04278 whole entry): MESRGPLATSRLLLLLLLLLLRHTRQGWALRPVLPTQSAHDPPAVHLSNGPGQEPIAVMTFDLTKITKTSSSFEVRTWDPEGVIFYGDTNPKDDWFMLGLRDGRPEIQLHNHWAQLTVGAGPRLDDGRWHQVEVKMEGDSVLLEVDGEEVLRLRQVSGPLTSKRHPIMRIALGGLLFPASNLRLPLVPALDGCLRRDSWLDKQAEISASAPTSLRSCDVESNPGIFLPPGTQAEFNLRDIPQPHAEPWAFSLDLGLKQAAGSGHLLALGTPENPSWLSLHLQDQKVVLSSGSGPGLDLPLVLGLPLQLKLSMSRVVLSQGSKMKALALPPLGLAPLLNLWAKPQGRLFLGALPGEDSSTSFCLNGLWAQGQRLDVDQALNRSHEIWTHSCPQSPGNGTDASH
Outline: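 Radioligand incubated 60 min with purified human SHBG or with human, rabbit or mouse serum. Size-exclusion HPLC (TSK3000): 0.1 M potassium phosphate/0.1 M Na2SO4 1:1 pH 6.8 for 20 min, then 0–40% CH3CN over 20 min, held 30 min, 0.7 mL/min.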

[12] = Biodistribution in large intestine of athymic NCr mouse xenografted with human OVCAR-3 cells assessed per gram of tissue at an average 39.5 uCi/dose, ip administered 9 days after tumor implantation as six fractionated doses every 4 days measured after 2 weeks of last dose by gamma counting; type: ADME, organism-based; conditions: in vivo, 336 h; outline: as §2
[13] = biological target: T2, Sex hormone-binding globulin (Oryctolagus cuniculus, UniProt P15196); assay: Binding affinity to rabbit sex hormone binding globulin at 20 uCi after 60 mins by reversed phase HPLC analysis; type: ADME; conditions: 1 h
T2 sequence (P15196 whole entry): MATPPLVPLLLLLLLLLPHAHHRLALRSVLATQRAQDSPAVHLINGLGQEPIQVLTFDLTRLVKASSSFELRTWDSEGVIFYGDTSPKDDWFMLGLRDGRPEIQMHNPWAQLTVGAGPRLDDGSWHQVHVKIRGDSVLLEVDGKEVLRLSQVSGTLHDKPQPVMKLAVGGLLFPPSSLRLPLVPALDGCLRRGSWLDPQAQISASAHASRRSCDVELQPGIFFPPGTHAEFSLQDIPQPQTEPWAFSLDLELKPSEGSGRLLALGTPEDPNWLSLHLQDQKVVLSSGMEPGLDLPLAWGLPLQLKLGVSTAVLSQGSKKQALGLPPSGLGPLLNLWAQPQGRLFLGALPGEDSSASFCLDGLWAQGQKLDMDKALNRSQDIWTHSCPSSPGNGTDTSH

[14] = Stability in mouse serum assessed as intact compound remaining at 20 uCi after 40 mins by size-exclusion HPLC analysis; type: ADME, cell-free; conditions: read-out: Stability
Outline: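 The compound was incubated in mouse serum, which lacks circulating SHBG. Aliquots were analysed on size-exclusion HPLC (TSK3000; phosphate/Na2SO4 buffer, pH 6.8, then an acetonitrile gradient). Extracts were analysed by C18 reversed-phase HPLC to measure intact compound remaining over time.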

Serum = assay: Stability in mouse serum assessed as time required for formation of [125I]UdR at 10 to 20 uCi/mL after 60 mins by gamma counting; type: ADME, cell-free; conditions: 1 h
LNCaP [15] = assay: Cellular uptake in nonproliferating human LNCAP cells expressing androgen receptor after 48 hrs by gamma counting in presence of 1 uM DHT relative to uptake in absence of DHT; type: ADME, cell-based
OVCAR-3 [16] = assay: Cellular uptake in human OVCAR-3 cells expressing androgen receptor at 1.75 uCi/mL; type: ADME, cell-based; conditions: TDE = time-dependent effect
Outline: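 NIH:OVCAR-3 cells in complete RPMI-1640 exposed to the radioligand for 24 h (concentration series) or at 1.75 μCi/mL for set times; medium then replaced and cells cultured further 24–48 h; whole-cell and DNA uptake in cpm/cell.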

Structure (SMILES) | fold change (FC) (LNCaP [1]) | Ratio [2] | Drug uptake (LNCaP [3]) | Ratio [4] | metabolised at 24 h [5] [%] | Ratio [6] | Ratio [7] | Ratio [8] | Activity (OVCAR-3 [9]) | Stability [10] | Drug uptake (Spleen) [%ID] | Activity [11] | Drug uptake [12] [%ID] | Activity [13] | remaining at 40 min, 20 uCi [14] [%] | Stability (Serum) [min] | Drug uptake (LNCaP [15]) [%] | Drug uptake (OVCAR-3 [16])
C[C@]12CCC(=O)C[C@@H]1CC[C@@H]1[C@@H]2CC[C@]2(C)[C@@H](OC(=O)CCC(=O)O[C@H]3C[C@H](n4cc([125I])c(=O)[nH]c4=O)O[C@@H]3CO)CC[C@@H]12 | 10 | 1 | tde | 34.4 | 1.1 | 29.9 | 7.4 | 36.5 | 1250000000 | Stable |  |  |  |  |  |  |  | 
C[C@]12CCC(=O)C[C@@H]1CC[C@@H]1[C@@H]2CC[C@]2(C)[C@@H](OC(=O)CCC(=O)O[C@H]3C[C@H](n4cc([125I])c(=O)[nH]c4=O)O[C@@H]3COP(=O)(O)O)CC[C@@H]12 |  |  |  |  |  |  |  |  |  |  | 0.043 | Active | 0.008 | Active | 60 | < 10 | 30 | tde

Source: ChEMBL document CHEMBL1155242, “Radiolabeled 5-iodo-3'-O-(17beta-succinyl-5alpha-androstan-3-one)-2'-deoxyuridine and its 5'-monophosphate for imaging and therapy of androgen receptor-positive cancers: synthesis and biological evaluation” (J Med Chem, 2009)
